The test system of assay [1] is Candida albicans. Kind of assay: Inhibition of Candida albicans ATCC 44859 growth for 24 hours in vitro. The format is functional. The procedure, abridged:
(§1)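 NCCLS M27-A broth microdilution in RPMI 1640 with L-glutamine and 0.165 M MOPS, pH 7.0. Isolates kept on Sabouraud dextrose agar. Inoculum 5 × 10^3 cfu/mL final. Compounds were diluted in DMSO (≤2% final) and tested in 2-fold dilutions of 1000–0.24 µmol/L. Incubation at 35 °C, OD540 read at 24 and 48 h. MIC = 80% growth inhibition versus control; assays run twice in duplicate.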

Assay [2] deals with Aspergillus fumigatus. Kind of assay: Inhibition of Aspergillus fumigatus 231 growth for 48 hours in vitro. The class given is functional. The procedure, abridged: (§2)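 Filamentous isolates tested by microdilution per NCCLS M27-A in RPMI 1640 plus L-glutamine, buffered with 0.165 M MOPS to pH 7.0. Final inoculum 5 × 10^3 cfu/mL. Compounds in DMSO (final ≤2%), 2-fold series over 1000–0.24 µmol/L. Plates held at 35 °C and read visually after 24 and 48 h. MIC taken as 80% inhibition of control growth; determined twice in duplicate.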

Assay [3] relates to Pichia kudriavzevii. Kind of assay: Inhibition of Candida krusei E28 growth for 48 hours in vitro. The class given is functional. The method in brief: as §1
Assay [4] concerns Pichia kudriavzevii. Kind of assay: Inhibition of Candida krusei ATCC 6258 growth for 24 hours in vitro. The class given is functional. The procedure, abridged:
as §1

In assay [5] the test system is Clavispora lusitaniae. Kind of assay: Inhibition of Candida lusitaniae 2446/I growth for 24 hours in vitro. The class given is functional. The procedure, abridged:
as §1

In assay [6] the test system is Candida parapsilosis. Kind of assay: Inhibition of Candida parapsilosis ATCC 22019 growth for 24 hours in vitro. The format is functional. The method in brief:
as §1

Assay [7] concerns Lichtheimia corymbifera. Kind of assay: In vitro inhibition of Absidia corymbifera 272 growth for 48 hours. The class given is functional. The procedure, abridged: as §2
Assay [8] deals with Pichia kudriavzevii. Briefly: Inhibition of Candida krusei ATCC 6258 growth for 48 hours in vitro. The format is functional. The method in brief:
as §1

For assay [9], the system named is Clavispora lusitaniae. Briefly: Inhibition of Candida lusitaniae 2446/I growth for 48 hours in vitro. The format is functional. The method in brief:
as §1

For assay [10], the system named is Candida albicans. Briefly: Inhibition of Candida albicans ATCC 90028 for 24 hours in vitro. The class given is functional. The method in brief:
as §1

For assay [11], the system named is Lichtheimia corymbifera. Briefly: In vitro inhibition of Absidia corymbifera 272 growth for 24 hours. The format is functional. The procedure, abridged:
as §2

The subject of assay [12] is Candida albicans. Briefly: Inhibition of Candida albicans ATCC 44859 growth for 48 hours in vitro. The class given is functional. The method in brief: as §1
Assay [13] has as its system Candida parapsilosis. Kind of assay: Inhibition of Candida parapsilosis ATCC 22019 growth for 48 hours in vitro. The class given is functional. The method in brief:
as §1

Assay [14] concerns Candida albicans. Briefly: Inhibition of Candida albicans ATCC 90028 for 48 hours in vitro. The class given is functional. The procedure, abridged: as §1
Assay [15] deals with Pichia kudriavzevii. Briefly: Inhibition of Candida krusei E28 growth for 24 hours in vitro. The format is functional. The procedure, abridged: as §1
Assay [16] relates to Candida tropicalis. Briefly: Inhibition of Candida tropicalis 156 growth for 48 hours in vitro. The format is functional. The procedure, abridged: as §1
The subject of assay [17] is Nakaseomyces glabratus. Briefly: Inhibition of Candida glabrata 20/I growth for 48 hours in vitro. The format is functional. The procedure, abridged:
as §1

The subject of assay [18] is Nakaseomyces glabratus. Briefly: Inhibition of Candida glabrata 20/I growth for 24 hours in vitro. The class given is functional. The procedure, abridged:
as §1

The test system of assay [19] is Candida tropicalis. Briefly: Inhibition of Candida tropicalis 156 growth for 24 hours in vitro. The class given is functional. The procedure, abridged:
as §1

The subject of assay [20] is Trichosporon beigelii. Kind of assay: Inhibition of Trichosporon beigelli 1188 for 24 hours in vitro. The class given is functional. The method in brief: (§3)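 Microdilution following NCCLS M27-A. Medium: RPMI 1640 with L-glutamine, 0.165 M MOPS, pH 7.0. Final inoculum 5 × 10^3 cfu/mL. Compounds dissolved in DMSO, final ≤2%, serially halved from 1000 to 0.24 µmol/L. Incubated at 35 °C and read at 24 and 48 h. MIC defined as 80% inhibition of control growth; run twice in duplicate.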

A short description of assay [21]: Inhibition of Trichophyton mentagrophytes 445 growth for 72 hours in vitro. The format is functional, Arthroderma benhamiae. The procedure, abridged: (§4)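 Dermatophyte grown in MOPS-buffered (0.165 M, pH 7.0) RPMI 1640 containing L-glutamine, in an M27-A microdilution format. Inoculum 5 × 10^3 cfu/mL final. Compounds from DMSO stocks (≤2% final), 2-fold dilutions 1000–0.24 µmol/L. Incubated at 35 °C, growth judged visually at 72 and 120 h. MIC endpoint is 80% inhibition relative to control; measured twice in duplicate.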

A short description of assay [22]: Inhibition of Trichophyton mentagrophytes 445 growth for 120 hours in vitro. The class given is functional, Arthroderma benhamiae. The procedure, abridged: as §4
The test system of assay [23] is Trichosporon beigelii. Kind of assay: Inhibition of Trichosporon beigelli 1188 for 48 hours in vitro. The format is functional. The procedure, abridged: as §3
Assay [24] concerns Aspergillus fumigatus. Briefly: Inhibition of Aspergillus fumigatus 231 growth for 24 hours in vitro. The format is functional. The procedure, abridged: as §2
Where [25] appears, read: Candida albicans, ATCC 44859, 24 h, read-out: MIC.
Where [26] appears, read: Aspergillus fumigatus, 48 h, read-out: MIC.
[27] abbreviates: Pichia kudriavzevii, 48 h, read-out: MIC.
Setting [28] is: Pichia kudriavzevii, ATCC 6258, 24 h, read-out: MIC.
Where [29] appears, read: Clavispora lusitaniae, 24 h, read-out: MIC.
Setting [30] is: Lodderomyces parapsilosis, ATCC 22019, 24 h, read-out: MIC.
Where [31] appears, read: Lichtheimia corymbifera, 48 h, read-out: MIC.
The mark [32] stands for this setting: Pichia kudriavzevii, ATCC 6258, 48 h, read-out: MIC.
Where [33] appears, read: Clavispora lusitaniae, 48 h, read-out: MIC.
Where [34] appears, read: Candida albicans, ATCC 90028, 24 h, read-out: MIC.
[35] abbreviates: Lichtheimia corymbifera, 24 h, read-out: MIC.
[36] abbreviates: Candida albicans, ATCC 44859, 48 h, read-out: MIC.
The mark [37] stands for this setting: Lodderomyces parapsilosis, ATCC 22019, 48 h, read-out: MIC.
Where [38] appears, read: Candida albicans, ATCC 90028, 48 h, read-out: MIC.
The mark [39] stands for this setting: Pichia kudriavzevii, 24 h, read-out: MIC.

≈ marks a conversion by molar mass, not a printed value.

Take `CC(=O)N1CCN(c2ccc(OCC3COC(Cn4ccnc4)(c4ccc(Cl)cc4Cl)O3)cc2)CC1` (stereo unspecified) [KETOCONAZOLE]: the MIC in the assay on Candida albicans [1] (setting [25]) was found to be 0.11 µM (≈ 0.0585 µg/mL); in the assay on Aspergillus fumigatus [2] (setting [26]), 15.6 µM (≈ 8.31 µg/mL); with Pichia kudriavzevii [3] (setting [27]), 3.91 µM (≈ 2.08 µg/mL); with Pichia kudriavzevii [4] (setting [28]), 1.96 µM (≈ 1.04 µg/mL); in the assay on Clavispora lusitaniae [5] (setting [29]) it was 0.056 µM (≈ 0.0298 µg/mL); in the assay with Candida parapsilosis [6] (setting [30]), 0.11 µM (≈ 0.0585 µg/mL). Moreover, the MIC in the assay on Lichtheimia corymbifera [7] (setting [31]) is 31.2 µM (≈ 16.6 µg/mL); in the assay with Pichia kudriavzevii [8] (setting [32]), 1.96 µM (≈ 1.04 µg/mL); with Clavispora lusitaniae [9] (setting [33]) it was 0.11 µM (≈ 0.0585 µg/mL); in the assay with Candida albicans [10] (setting [34]), under 0.056 µM; in the assay on Lichtheimia corymbifera [11] (setting [35]), 31.2 µM (≈ 16.6 µg/mL); in the assay on Candida albicans [12] (setting [36]), 0.11 µM (≈ 0.0585 µg/mL). The results for the MIC with Candida parapsilosis [13] (setting [37]), with Candida albicans [14] (setting [38]) and in the assay on Pichia kudriavzevii [15] (setting [39]) were 0.11 µM (≈ 0.0585 µg/mL), under 0.056 µM and 3.91 µM (≈ 2.08 µg/mL), respectively.
Take `CC(C)(C)C(=O)OCC1C=C(c2ccc(Cl)c(Cl)c2)C(=O)O1` (stereo in doubt; (-)2c): the MIC with Candida albicans [1] (setting [25]) turned out to be 1.95 µM (≈ 0.669 µg/mL); in the assay with Aspergillus fumigatus [2] (setting [26]), 7.81 µM (≈ 2.68 µg/mL); against Pichia kudriavzevii [3], 5.36 uM l-1; against Pichia kudriavzevii [4], 2.68 uM l-1; with Clavispora lusitaniae [5] (setting [29]), 3.91 µM (≈ 1.34 µg/mL); in the assay on Candida parapsilosis [6] (setting [30]) it was 7.81 µM (≈ 2.68 µg/mL). For the same compound, the MIC in the assay with Lichtheimia corymbifera [7] (setting [31]) is 62.5 µM (≈ 21.5 µg/mL); against Pichia kudriavzevii [8], 10.73 uM l-1; with Clavispora lusitaniae [9] (setting [33]) it was 7.81 µM (≈ 2.68 µg/mL); in the assay with Candida albicans [10] (setting [34]) it was 3.91 µM (≈ 1.34 µg/mL); in the assay on Lichtheimia corymbifera [11] it was 5.36 uM l-1; in the assay with Candida albicans [12] (setting [36]), 3.91 µM (≈ 1.34 µg/mL). Moreover, the MIC came to 15.6 µM (≈ 5.36 µg/mL) in the assay on Candida parapsilosis [13] (setting [37]), 5.36 uM l-1 with Candida tropicalis [16], 7.81 µM (≈ 2.68 µg/mL) in the assay with Candida albicans [14] (setting [38]) and 7.81 µM (≈ 2.68 µg/mL) in the assay on Pichia kudriavzevii [15] (setting [39]).
In the case of `C[C@@H]1[C@H](O)[C@@H](C)/C=C/C=C/C=C/C=C/C=C/C=C/C=C/[C@H](O[C@@H]2O[C@H](C)[C@@H](O)[C@H](N)[C@@H]2O)C[C@@H]2O[C@](O)(C[C@@H](O)C[C@@H](O)[C@H](O)CC[C@@H](O)C[C@@H](O)CC(=O)O[C@H]1C)C[C@H](O)[C@H]2C(=O)O` [AMPHOTERICIN B], the MIC in the assay with Candida albicans [1] (setting [25]) stood at 1.08 µM (≈ 0.998 µg/mL); in the assay with Aspergillus fumigatus [2] (setting [26]), 0.54 µM (≈ 0.499 µg/mL); in the assay with Pichia kudriavzevii [3] (setting [27]), 4.33 µM (≈ 4 µg/mL); with Pichia kudriavzevii [4] (setting [28]), 2.16 µM (≈ 2 µg/mL); in the assay with Nakaseomyces glabratus [17], 2 µg/mL (≈ 2.16 µM); with Clavispora lusitaniae [5] (setting [29]), 2.16 µM (≈ 2 µg/mL). Further, the MIC in the assay on Candida parapsilosis [6] (setting [30]) was 2.16 µM (≈ 2 µg/mL); in the assay on Lichtheimia corymbifera [7] (setting [31]) it was 2.16 µM (≈ 2 µg/mL); in the assay on Pichia kudriavzevii [8] (setting [32]) it was 4.33 µM (≈ 4 µg/mL); in the assay on Clavispora lusitaniae [9] (setting [33]), 2.16 µM (≈ 2 µg/mL); in the assay on Nakaseomyces glabratus [18] it was 2 µg/mL; in the assay on Candida albicans [10] (setting [34]) it was 2.16 µM (≈ 2 µg/mL). In addition, the MIC with Lichtheimia corymbifera [11] (setting [35]) came to 2.16 µM (≈ 2 µg/mL); with Candida albicans [12] (setting [36]), 1.08 µM (≈ 0.998 µg/mL); with Candida parapsilosis [13] (setting [37]), 2.16 µM (≈ 2 µg/mL); in the assay on Candida albicans [14] (setting [38]), 2.16 µM (≈ 2 µg/mL); with Pichia kudriavzevii [15] (setting [39]) it was 2.16 µM (≈ 2 µg/mL).
As for `CC(C)(C)C(=O)OCC1C=C(c2ccc(Cl)c(Cl)c2)C(=O)O1` (single isomer, unassigned; (+)), the MIC stood at 0.67 µM (≈ 0.23 µg/mL) against Candida albicans [1]; 2.68 uM l-1 against Aspergillus fumigatus [2]; 5.36 uM l-1 with Candida tropicalis [19]; 10.73 uM l-1 against Pichia kudriavzevii [3]; 2.68 uM l-1 with Trichosporon beigelii [20]; 5.36 uM l-1 against Pichia kudriavzevii [4]. The MIC with Nakaseomyces glabratus [17] turned out to be 1.34 uM l-1; against Clavispora lusitaniae [5], 1.34 uM l-1; in [21], 0.34 µM (≈ 0.117 µg/mL); in [22], 0.67 uM l-1; against Trichosporon beigelii [23], 5.36 uM l-1; in the assay on Candida parapsilosis [6], 2.68 uM l-1. The MIC in the assay on Lichtheimia corymbifera [7] is 10.73 uM l-1; against Clavispora lusitaniae [9], 2.68 uM l-1; in the assay on Nakaseomyces glabratus [18], 0.67 µM; in the assay on Candida albicans [10] it was 1.34 uM l-1; in the assay with Lichtheimia corymbifera [11] it was 10.73 uM l-1; in the assay on Candida albicans [12] it was 1.34 uM l-1. Moreover, the MIC turned out to be 5.36 uM l-1 with Candida parapsilosis [13]; 10.73 uM l-1 in the assay with Candida tropicalis [16]; 2.68 µM (≈ 0.92 µg/mL) against Candida albicans [14]; 1.34 uM l-1 against Aspergillus fumigatus [24]; 5.36 uM l-1 against Pichia kudriavzevii [15].

The values above are taken from ChEMBL document CHEMBL1134691, “3-Phenyl-5-acyloxymethyl-2H,5H-furan-2-ones: synthesis and biological activity of a novel group of potential antifungal drugs” (2001).
